Data set [1] in a line: Induction of NO release assessed as nitrite level. It is filed as physicochemical. The method in brief:
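Indirect measurement on a Sievers NOA 280 nitric oxide analyser; compounds dissolved in DMSO (1 mg in 200 µL) and analysed in oxygenated medium. Nitrite anion, the NO degradation byproduct, quantified; result given as IC50.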

For the next data set, the system named is Trypanosoma cruzi. Nature of the data set: Trypanocidal activity against Trypanosoma cruzi Tulahuen C2C4 amastigotes infected in rat L6 cells after 4 days. Conditions: Tulahuen C2C4, L6, 96 h. It counts as functional, organism-based.
Data set [2] is described as follows: Efflux ratio of permeability from basolateral to apical side over apical to basolateral side in human Caco2 cells. It counts as ADME, cell-based. Conditions: Caco-2.
The nature of data set [3]: Permeability across apical to basolateral side in human Caco2 cells. It counts as ADME, cell-based. Conditions: Caco-2, read-out: permeability. Put shortly:
(§1)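 Caco-2 grown 21 days on Transwell filters (seeded 5 × 10⁴ cells/cm²); monolayer integrity checked by TEER and fluorescein, metoprolol, amoxicillin markers. […] compound in HBSS pH 7.4 dosed A→B and B→A, basolateral pH 7.4, 37 °C, orbital shaking 25 rpm. Quantified by HPLC-UV 254 nm (C18, 35 °C, phosphate pH 3.5/acetonitrile 50:50). Papp = (VR·ΔQ/Δt)/(A·C0), using only receiver concentrations under 10% of donor.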

Data set [4] in a line: Permeability across basolateral to apical side in human Caco2 cells. It counts as ADME, cell-based. Conditions: Caco-2, read-out: permeability. Put shortly:
as §1

The next data set concerns the target Cruzipain (Trypanosoma cruzi, UniProt P25779). Put plainly: Inhibition of Trypanosoma cruzi cruzain expressed in Escherichia coli M15/DH5alpha using Z-Phe-Arg-AMC as substrate by spectrofluorometry. The method in brief:
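C-terminally truncated cruzain (0.64 nM) in 50 mM sodium phosphate, 100 mM NaCl, 5 mM EDTA, 5 mM DTT, pH 6.5, preincubated 5 min at room temperature with inhibitor before adding Z-Phe-Arg-AMC. AMC release followed by fluorescence (ex 355, em 460 nm). IC50 by nonlinear regression of activity relative to no-inhibitor control.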

Data set [5] is described as follows: Selectivity index, ratio of IC50 for human HepG2 cells to IC50 for Trypanosoma cruzi Tulahuen C2C4. It counts as toxicity, cell-based. Conditions: read-out: Ratio IC50. The method in brief: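 SI computed as XTT cytotoxicity IC50 divided by amastigote IC50.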
The next data set concerns HepG2. Put plainly: Cytotoxicity against human HepG2 cells after 24 hrs by XTT assay. It is filed as cell-based. Conditions: HepG2, 24 h. The method in brief:
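Cells kept in DMEM with 10% FCS, penicillin/streptomycin and bicarbonate at 37 °C, 5% CO2; plated at 5 × 10⁴ cells/well 24 h before treatment. Exposed 24 h to […] in DMSO (final 0.44% v/v). After two PBS washes, XTT reagent added for 1 h at 37 °C; OD 450 nm minus 690 nm, normalized to medium-only controls.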

Cruzipain, sequence (P25779 whole entry, the tested form may be a part): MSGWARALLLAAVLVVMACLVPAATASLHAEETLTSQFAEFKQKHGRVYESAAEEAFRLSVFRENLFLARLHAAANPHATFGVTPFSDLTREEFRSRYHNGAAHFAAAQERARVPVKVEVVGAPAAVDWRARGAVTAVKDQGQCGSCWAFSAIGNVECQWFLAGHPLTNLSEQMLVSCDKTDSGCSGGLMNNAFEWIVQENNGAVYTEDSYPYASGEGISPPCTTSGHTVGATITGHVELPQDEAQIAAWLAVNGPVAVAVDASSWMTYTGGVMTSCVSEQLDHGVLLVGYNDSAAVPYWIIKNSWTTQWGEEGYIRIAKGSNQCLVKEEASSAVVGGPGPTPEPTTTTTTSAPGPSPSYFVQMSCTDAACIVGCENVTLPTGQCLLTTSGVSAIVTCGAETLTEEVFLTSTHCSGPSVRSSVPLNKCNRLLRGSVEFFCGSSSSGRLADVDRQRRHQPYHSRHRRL

Consider `Cc1c(/C=N/NC(=O)c2cccc([N+](=O)[O-])c2)no[n+]1[O-]`, for which the IC50 in data set [1] came to 52 µM; with Trypanosoma cruzi, 9.94 µM.
On the same counts, the results for `Cc1c(/C=N/NC(=O)c2ccco2)no[n+]1[O-]` are 1220 µM and 6.7 µM.
Taken in the same sequence, the figures for `Cc1c(/C=N/NC(=O)c2ccccc2)no[n+]1[O-]` were 210 µM and over 100 µM.
Regarding `Cc1c(/C=N/NC(=O)Cc2ccccc2)no[n+]1[O-]`, the values for the IC50 (in data set [1]; with Trypanosoma cruzi) were 898 µM and over 100 µM, respectively.
Taken in the same sequence, the figures for `Cc1c(/C=N/NC(=O)c2ccc(Br)cc2)no[n+]1[O-]` were 102 µM and 27.4 µM.
Taken in the same sequence, the figures for `Cc1c(/C=N/NC(=O)c2ccc(Cl)cc2)no[n+]1[O-]` were 56 µM and 14.3 µM.
For the molecule `Cc1c(/C=N/NC(=O)c2ccc([N+](=O)[O-])cc2)no[n+]1[O-]`, in data set [2], the efflux ratio worked out at 0.87. Moreover, in data set [3], the Papp A→B is 43.2 ×10⁻⁶ cm/s. For the same molecule, the IC50 in data set [1] came out at 242 µM; on Cruzipain, 11.2 µM; in the data set with HepG2, 80.9 µM; in the data set on Trypanosoma cruzi, 2.88 µM. In addition, the Papp B→A in data set [4] amounted to 37.6 ×10⁻⁶ cm/s. In data set [5], the selectivity ratio turned out to be 28.1.
`Cc1c(/C=N/NC(=O)c2ccccc2Nc2ccccc2)no[n+]1[O-]`: the IC50 worked out at 124 µM in data set [1] and 5.69 µM with Trypanosoma cruzi.
As for `O=C(N/N=C/c1c(-c2ccccc2)no[n+]1[O-])c1ccco1`, the IC50 in data set [1] amounted to 867 µM; in the data set with Trypanosoma cruzi it was 8.12 µM.
Regarding `O=C(N/N=C/c1c(-c2ccccc2)no[n+]1[O-])c1ccc(Cl)cc1`, the IC50 is 4230 µM in data set [1] and over 100 µM with Trypanosoma cruzi.
Taken in the same sequence, the figures for `O=C(N/N=C/c1c(-c2ccccc2)no[n+]1[O-])c1ccc(Br)cc1` were 601 µM and over 100 µM.
On the same counts, the results for `O=C(N/N=C/c1c(-c2ccccc2)no[n+]1[O-])c1cccc([N+](=O)[O-])c1` are 912 µM and 15.3 µM.
Taken in the same sequence, the figures for `O=C(N/N=C/c1c(-c2ccccc2)no[n+]1[O-])c1ccccc1` were 132 µM and over 100 µM.
`O=C(N/N=C/c1c(-c2ccccc2)no[n+]1[O-])c1ccc([N+](=O)[O-])cc1`: in data set [2], the efflux ratio was determined as 0.63. In addition, the Papp A→B in data set [3] worked out at 0.82 ×10⁻⁶ cm/s. Besides, the IC50 came out at 110 µM in data set [1], 15.1 µM against Cruzipain, 45.5 µM in the data set with HepG2 and 2.9 µM in the data set on Trypanosoma cruzi. Besides, in data set [4], the Papp B→A worked out at 0.52 ×10⁻⁶ cm/s. The selectivity ratio in data set [5] was determined as 15.7.
`O=C(Cc1ccccc1)N/N=C/c1c(-c2ccccc2)no[n+]1[O-]`: the figures for the IC50 (in data set [1]; in the data set on Trypanosoma cruzi) were 33.4 µM and 9.1 µM, respectively.
Take `O=C(Cn1ccnc1[N+](=O)[O-])NCc1ccccc1` [BENZNIDAZOLE]: the selectivity ratio in data set [5] worked out at 18.7. Moreover, the IC50 in the data set on HepG2 is 28.1 µM; in the data set with Trypanosoma cruzi it was 1.5 µM.

Source of the values: ChEMBL document CHEMBL3286336, “Design, synthesis and biological evaluation of hybrid bioisoster derivatives of N-acylhydrazone and furoxan groups with potential and selective anti-Trypanosoma cruzi activity” (Eur J Med Chem, 2014).
